Square brackets hold non-standard residues; d marks the D form. Peptide text beside a SMILES is read from it. * marks the point of attachment. X1 = CCCCCCCCCCCCCCCC(=O)OC[C@H](COP(=O)(O)OCCNC(=O)CCCc1ccc(N2C(=O)CC(*)C2=O)cc1)OC(=O)CCCCCCCCCCCCCCC; pS = N[C@@H](COP(=O)(O)O)C(=O)O
Columns and labels:
AP2 [1] = target: T1, AP2 (UniProt P18484+P62743+P63010+P84092); experiment: High-resolution SNR rigid-body modeling of membrane-bound AP2; format: binding
In short: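 Measured on the FIGARO time-of-flight reflectometer at 0.6° and 3.7°, 7% dλ/λ, Qz 0.007–0.25 Å−1, in 100% and 8.1% D2O contrasts. Trough monolayers at 25 ± 1 mN/m were measured before and after AP2 injection into the subphase (final 10 nM). SLD profiles were calculated from energy-minimised open, open+ and closed AP2 models (PDB […], 6qh6, 2vgl) to fit orientation and position. Fractional coverage is given as mean ± SD, n = 256.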

AP2 [2] = target: T1, AP2; experiment: Fluid-phase tapping-mode AFM of transferred monolayers; conditions: CD4-presenting monolayers
In short: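 Monolayers were transferred from a Langmuir trough onto glass coverslips by Langmuir–Schaeffer and imaged by fluid-phase tapping-mode AFM. Scans were 5 μm at 256×256 pixels and 1 Hz. A droplet of HKM buffer containing recombinant AP2 was spread and imaged before evaporation. Thickness profiles (n = 10) were Gaussian-fitted to give mean ± SD.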

[3] = Surface pressure - area isotherms of PM model membranes; format: physicochemical; conditions: T = 21 ± 0.5 °C
AP2 [4] = target: T1, AP2; experiment: Equilibrium tensiometry binding analysis
AP2 [5] = target: T1, AP2; experiment: SNR low-resolution slab model of membrane-bound AP2 on Langmuir monolayers; format: binding; conditions: AP2 10 nM
In short: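 Langmuir-trough monolayers held at 25 ± 1 mN/m were measured on the FIGARO reflectometer, then AP2 was injected beneath them to a final bulk concentration of 10 nM. Settings were two incidence angles (0.6°, 3.7°), 7% wavelength resolution and Qz 0.007–0.25 Å−1, with 100% D2O and 8.1% D2O contrasts. The bound protein was fitted as a slab of constant SLD. Fit errors were ±1σ, checked against triplicate measurements.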

[6] = SNR of Langmuir lipid monolayers before AP2; format: physicochemical; conditions: Π0 = 25 ± 0.5 mN/m
[7] = target: TGN38 lipo-peptide (Yxxφ-containing peptide derived from the cytoplasmic tail of TGN38, lipid-conjugated); experiment: specular neutron reflectometry
[8] = target: CD4 lipo-peptide (di-leucine peptide derived from the phosphorylated cytoplasmic tail of CD4, lipid-conjugated); experiment: specular neutron reflectometry
[9] = target: TGN38 lipo-peptide (Yxxφ-containing peptide derived from the cytoplasmic tail of TGN38, lipid-conjugated); experiment: Langmuir trough surface-pressure tensiometry
[10] = target: CD4 lipo-peptide (di-leucine peptide derived from the phosphorylated cytoplasmic tail of CD4, lipid-conjugated); experiment: Langmuir trough surface-pressure tensiometry

Sequence of AP2 (recombinant adaptor protein complex 2, hetero-tetramer) (P18484 whole entry): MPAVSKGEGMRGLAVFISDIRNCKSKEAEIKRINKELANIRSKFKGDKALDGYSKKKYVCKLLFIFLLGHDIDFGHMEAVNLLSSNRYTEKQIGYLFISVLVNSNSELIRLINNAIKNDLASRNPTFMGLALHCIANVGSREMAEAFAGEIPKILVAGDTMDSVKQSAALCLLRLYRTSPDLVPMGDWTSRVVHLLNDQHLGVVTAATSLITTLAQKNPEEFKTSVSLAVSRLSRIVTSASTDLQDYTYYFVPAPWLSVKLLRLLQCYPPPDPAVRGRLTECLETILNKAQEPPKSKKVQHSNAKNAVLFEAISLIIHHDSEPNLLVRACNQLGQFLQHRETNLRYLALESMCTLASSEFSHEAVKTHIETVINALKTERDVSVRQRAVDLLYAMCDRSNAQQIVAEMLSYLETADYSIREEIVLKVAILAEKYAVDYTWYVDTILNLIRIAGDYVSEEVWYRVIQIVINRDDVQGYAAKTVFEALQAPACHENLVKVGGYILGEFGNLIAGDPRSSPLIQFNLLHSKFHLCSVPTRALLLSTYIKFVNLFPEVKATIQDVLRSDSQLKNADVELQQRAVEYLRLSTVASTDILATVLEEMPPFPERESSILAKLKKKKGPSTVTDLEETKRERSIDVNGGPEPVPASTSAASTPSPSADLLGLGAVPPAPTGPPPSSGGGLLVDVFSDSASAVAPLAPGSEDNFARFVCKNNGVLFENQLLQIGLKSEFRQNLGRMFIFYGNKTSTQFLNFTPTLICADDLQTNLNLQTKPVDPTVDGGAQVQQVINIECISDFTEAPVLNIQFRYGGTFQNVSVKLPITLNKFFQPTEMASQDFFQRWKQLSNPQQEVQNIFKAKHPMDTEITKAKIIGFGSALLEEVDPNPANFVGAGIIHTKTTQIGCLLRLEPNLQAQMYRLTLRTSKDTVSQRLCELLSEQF
Sequence of AP2 (recombinant adaptor protein complex 2, hetero-tetramer) (P63010 whole entry): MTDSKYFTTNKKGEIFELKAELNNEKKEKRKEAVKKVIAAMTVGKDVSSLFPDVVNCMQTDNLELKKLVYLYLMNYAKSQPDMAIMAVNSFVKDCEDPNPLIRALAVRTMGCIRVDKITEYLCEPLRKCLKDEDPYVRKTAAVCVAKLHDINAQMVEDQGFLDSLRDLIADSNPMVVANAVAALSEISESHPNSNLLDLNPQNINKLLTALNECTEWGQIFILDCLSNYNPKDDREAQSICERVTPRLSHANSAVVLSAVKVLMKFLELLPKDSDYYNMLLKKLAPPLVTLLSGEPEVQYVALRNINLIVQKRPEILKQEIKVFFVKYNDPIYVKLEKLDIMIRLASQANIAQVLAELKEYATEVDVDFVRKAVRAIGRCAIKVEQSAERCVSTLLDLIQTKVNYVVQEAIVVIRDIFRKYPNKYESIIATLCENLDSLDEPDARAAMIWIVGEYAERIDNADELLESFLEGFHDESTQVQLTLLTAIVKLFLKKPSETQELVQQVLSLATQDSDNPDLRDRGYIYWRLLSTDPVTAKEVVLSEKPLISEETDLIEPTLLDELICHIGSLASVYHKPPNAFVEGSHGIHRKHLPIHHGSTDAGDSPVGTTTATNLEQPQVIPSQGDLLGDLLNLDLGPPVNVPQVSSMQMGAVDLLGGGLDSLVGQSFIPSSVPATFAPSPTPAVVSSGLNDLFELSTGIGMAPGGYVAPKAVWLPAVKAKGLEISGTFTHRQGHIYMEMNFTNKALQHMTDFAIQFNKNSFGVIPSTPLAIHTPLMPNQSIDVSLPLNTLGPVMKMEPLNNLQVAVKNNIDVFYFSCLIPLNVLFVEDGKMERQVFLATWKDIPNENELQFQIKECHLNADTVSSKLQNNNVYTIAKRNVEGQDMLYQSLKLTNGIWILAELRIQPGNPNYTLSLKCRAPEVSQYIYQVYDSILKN
Sequence of AP2 (recombinant adaptor protein complex 2, hetero-tetramer) (P84092 whole entry): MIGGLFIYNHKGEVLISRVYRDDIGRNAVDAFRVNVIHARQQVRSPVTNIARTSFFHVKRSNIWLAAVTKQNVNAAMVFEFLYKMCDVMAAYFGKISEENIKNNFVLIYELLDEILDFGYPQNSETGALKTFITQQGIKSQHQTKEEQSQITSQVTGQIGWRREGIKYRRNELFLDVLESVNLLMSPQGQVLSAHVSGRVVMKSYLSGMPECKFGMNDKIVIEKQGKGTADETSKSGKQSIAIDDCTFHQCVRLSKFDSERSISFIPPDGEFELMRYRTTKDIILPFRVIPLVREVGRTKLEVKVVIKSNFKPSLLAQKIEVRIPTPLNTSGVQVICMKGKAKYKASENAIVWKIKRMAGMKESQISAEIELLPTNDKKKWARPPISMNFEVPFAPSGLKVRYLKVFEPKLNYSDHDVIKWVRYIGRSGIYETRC
Sequence of AP2 (recombinant adaptor protein complex 2, hetero-tetramer) (P62743 whole entry): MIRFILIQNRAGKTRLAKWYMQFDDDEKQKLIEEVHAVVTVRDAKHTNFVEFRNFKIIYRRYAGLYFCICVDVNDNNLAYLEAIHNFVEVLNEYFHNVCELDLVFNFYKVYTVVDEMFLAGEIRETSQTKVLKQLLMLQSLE
T1 sequence (P63010 1-591): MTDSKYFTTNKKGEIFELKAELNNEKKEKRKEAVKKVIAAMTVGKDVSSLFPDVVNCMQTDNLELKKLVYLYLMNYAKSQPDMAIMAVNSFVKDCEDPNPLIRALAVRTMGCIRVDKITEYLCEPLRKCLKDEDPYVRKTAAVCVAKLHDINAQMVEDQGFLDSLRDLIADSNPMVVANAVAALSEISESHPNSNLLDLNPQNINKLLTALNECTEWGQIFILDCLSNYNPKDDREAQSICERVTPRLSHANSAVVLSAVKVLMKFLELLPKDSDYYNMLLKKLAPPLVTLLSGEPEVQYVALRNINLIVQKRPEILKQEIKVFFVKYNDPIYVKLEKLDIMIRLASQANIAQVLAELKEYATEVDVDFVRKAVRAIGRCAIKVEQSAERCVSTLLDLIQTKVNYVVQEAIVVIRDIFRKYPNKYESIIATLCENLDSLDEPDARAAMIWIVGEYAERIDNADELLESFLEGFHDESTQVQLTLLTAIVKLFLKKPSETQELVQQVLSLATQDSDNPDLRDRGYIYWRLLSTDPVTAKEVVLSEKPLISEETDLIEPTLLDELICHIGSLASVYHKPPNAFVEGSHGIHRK
T1 sequence (P84092 whole entry): as the sequence (P84092 whole entry) above
T1 sequence (P18484 1-621): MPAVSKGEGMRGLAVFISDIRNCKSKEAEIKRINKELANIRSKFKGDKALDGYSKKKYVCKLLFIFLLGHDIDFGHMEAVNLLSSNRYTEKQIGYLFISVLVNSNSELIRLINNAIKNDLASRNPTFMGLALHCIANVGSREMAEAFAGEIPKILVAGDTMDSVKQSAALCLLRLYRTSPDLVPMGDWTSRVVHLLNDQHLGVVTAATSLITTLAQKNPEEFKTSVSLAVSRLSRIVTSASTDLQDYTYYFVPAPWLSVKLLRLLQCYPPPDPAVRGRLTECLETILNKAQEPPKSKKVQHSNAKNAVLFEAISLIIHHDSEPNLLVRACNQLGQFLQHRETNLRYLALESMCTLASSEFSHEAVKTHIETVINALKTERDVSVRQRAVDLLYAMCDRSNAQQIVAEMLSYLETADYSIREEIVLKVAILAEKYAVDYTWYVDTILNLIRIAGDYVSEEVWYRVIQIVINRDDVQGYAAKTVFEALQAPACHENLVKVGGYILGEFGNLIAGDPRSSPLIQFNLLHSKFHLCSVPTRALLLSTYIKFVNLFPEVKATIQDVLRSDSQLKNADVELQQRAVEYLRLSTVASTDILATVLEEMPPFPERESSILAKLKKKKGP
T1 sequence (P62743 whole entry): as the sequence (P62743 whole entry) above

| surface coverage of AP2 (AP2 [1]; open AP2 conformation) [%] | distance of AP2 center-of-mass to membrane head group (AP2 [1]; open AP2 conformation (2xa7)) [Å] | increment of bright spots' thickness after AP2 (AP2 [2]) | change in lateral pressure ΔΠ∞ on addition of cargo (AP2 [4]; AP2, Π0 = 25 mN/m, vs PtdIns(4,5)P2-only) | AP2 concentration above which biphasic binding behavior is observed (AP2 [4]; cargo-presenting monolayer vs PtdIns(4,5)P2-only) [nM] | total thickness of membrane-bound AP2 (AP2 [5]) [Å] | surface coverage of AP2 on the monolayer (with PtdIns(4,5)P2) [7] [%] | surface coverage of AP2 on the monolayer (with PtdIns(4,5)P2) [8] [%] | Kd from kinetics (monolayer with cargo and PtdIns(4,5)P2) [9] [µM] | overall Kd (monolayer with cargo and PtdIns(4,5)P2) [9] [µM] | overall Kd (monolayer with cargo and PtdIns(4,5)P2, 35 mN/m) [9] [µM] | residence time (1/koff) on the monolayer with PtdIns(4,5)P2 [9] [s] | Kd [10] [µM] | apparent koff (combined cargo and PtdIns(4,5)P2 binding, monolayer) [10] [s⁻¹] | overall Kd (monolayer with cargo and PtdIns(4,5)P2, 35 mN/m) [10] [µM] | residence time (1/koff) on the monolayer with PtdIns(4,5)P2 [10] [s] | Compound | effect on liquid expanded (LE) phase [3] | location of cargo peptides in monolayer [6] |
| --- | --- | --- | --- | --- | --- | --- | --- | --- | --- | --- | --- | --- | --- | --- | --- | --- | --- | --- |
| 24 | 10 ± 4 | A similar increment was also found | further increases in lateral pressure | > 10 | 84 ± 6 | – | – | – | – | – | – | – | – | – | – | CCCCCCCCCCCCCCCC(=O)OC[C@H](COP(=O)(O)OCCNC(=O)CCCc1ccc(N2C(=O)CC(SC[C@H](N)C(=O)N[C@@H](Cc3c[nH]cn3)C(=O)N[C@@H](CCCNC(=N)N)C(=O)N[C@@H](CCCNC(=N)N)C(=O)N[C@@H](CCCNC(=N)N)C(=O)N[C@@H](CCC(N)=O)C(=O)N[C@@H](C)C(=O)N[C@@H](CCC(=O)O)C(=O)N[C@@H](CCCNC(=N)N)C(=O)N[C@@H](CCSC)C(=O)N[C@@H](COP(=O)(O)O)C(=O)N[C@@H](CCC(N)=O)C(=O)N[C@H](C(=O)N[C@@H](CCCCN)C(=O)N[C@@H](CCCNC(=N)N)C(=O)N[C@@H](CC(C)C)C(=O)N[C@@H](CC(C)C)C(=O)N[C@@H](CO)C(=O)N[C@@H](CCC(=O)O)C(=O)N[C@@H](CCCCN)C(=O)O)[C@@H](C)CC)C2=O)cc1)OC(=O)CCCCCCCCCCCCCCC (stereo partly drawn) [CD4] (H-C(X1)HRRRQAERM[pS]QIKRLLSEK-OH; N-terminus and C-terminus assumed) | did not alter the existence of the LE phase | confined to the headgroups layer |
| – | – | – | – | – | – | 51 | 24 | 0.012 | 0.015 | 0.064 | 5560 | 0.075 | 0.00012 | 0.093 | 8330 | AP2 (recombinant adaptor protein complex 2, hetero-tetramer) (from UniProt P18484 1-938; P63010 1-937; P84092 1-435; P62743 1-142) | – | – |

— paper PMC12343878 (Communications Biology, 2025)
